Our source for the viability and Survival values is ChEMBL document CHEMBL4257575, “Discovery of Novel Flavonoid Dimers To Reverse Multidrug Resistance Protein 1 (MRP1, ABCC1) Mediated Drug Resistance in Cancers Using a High Throughput Platform with "Click Chemistry"” (J Med Chem, 2018).

Format in all cases: cell-based
Data set [1] is described as follows: Cytotoxicity against human 2008/MRP1 cells assessed as cell survival at 2 uM after 5 days by MTS assay relative to control. Particulars: read-out: Survival.
Data set [2] concerns the target T1, Multidrug resistance-associated protein 1 (Homo sapiens, UniProt P33527). Nature of the data set: Inhibition of MRP1 in human 2008/MRP1 cells assessed as potentiation of doxorubicin-induced cytotoxicity by measuring cell survival at 2 uM after 5 days by MTS assay relative to control. Particulars: 120 h. The procedure, abridged:
(§1)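 2008/MRP1 cells (retroviral human MRP1 transfectant; RPMI 1640, 10% FBS) at 4,000 per well, with 100 nM doxorubicin plus crude, unpurified click products in DMSO: 2 µM in the primary screen, 1 µM in the secondary. Incubated 5 days at 37 °C. MTS/PMS added for 2 h at 37 °C, absorbance read at 490 nm. % survival is relative to wells without DOX or product. Run in triplicate, at least three experiments.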
Background: Formazan colour is commonly taken as a measure of viable cells.

In data set [3] the target is T1, Multidrug resistance-associated protein 1. Nature of the data set: Inhibition of MRP1 in human 2008/MRP1 cells assessed as potentiation of doxorubicin-induced cytotoxicity by measuring cell survival at 1 uM after 5 days by MTS assay relative to control. Particulars: 120 h. The procedure, abridged: as §1

Molecules are shown by their SMILES.

T1 sequence (P33527 whole entry): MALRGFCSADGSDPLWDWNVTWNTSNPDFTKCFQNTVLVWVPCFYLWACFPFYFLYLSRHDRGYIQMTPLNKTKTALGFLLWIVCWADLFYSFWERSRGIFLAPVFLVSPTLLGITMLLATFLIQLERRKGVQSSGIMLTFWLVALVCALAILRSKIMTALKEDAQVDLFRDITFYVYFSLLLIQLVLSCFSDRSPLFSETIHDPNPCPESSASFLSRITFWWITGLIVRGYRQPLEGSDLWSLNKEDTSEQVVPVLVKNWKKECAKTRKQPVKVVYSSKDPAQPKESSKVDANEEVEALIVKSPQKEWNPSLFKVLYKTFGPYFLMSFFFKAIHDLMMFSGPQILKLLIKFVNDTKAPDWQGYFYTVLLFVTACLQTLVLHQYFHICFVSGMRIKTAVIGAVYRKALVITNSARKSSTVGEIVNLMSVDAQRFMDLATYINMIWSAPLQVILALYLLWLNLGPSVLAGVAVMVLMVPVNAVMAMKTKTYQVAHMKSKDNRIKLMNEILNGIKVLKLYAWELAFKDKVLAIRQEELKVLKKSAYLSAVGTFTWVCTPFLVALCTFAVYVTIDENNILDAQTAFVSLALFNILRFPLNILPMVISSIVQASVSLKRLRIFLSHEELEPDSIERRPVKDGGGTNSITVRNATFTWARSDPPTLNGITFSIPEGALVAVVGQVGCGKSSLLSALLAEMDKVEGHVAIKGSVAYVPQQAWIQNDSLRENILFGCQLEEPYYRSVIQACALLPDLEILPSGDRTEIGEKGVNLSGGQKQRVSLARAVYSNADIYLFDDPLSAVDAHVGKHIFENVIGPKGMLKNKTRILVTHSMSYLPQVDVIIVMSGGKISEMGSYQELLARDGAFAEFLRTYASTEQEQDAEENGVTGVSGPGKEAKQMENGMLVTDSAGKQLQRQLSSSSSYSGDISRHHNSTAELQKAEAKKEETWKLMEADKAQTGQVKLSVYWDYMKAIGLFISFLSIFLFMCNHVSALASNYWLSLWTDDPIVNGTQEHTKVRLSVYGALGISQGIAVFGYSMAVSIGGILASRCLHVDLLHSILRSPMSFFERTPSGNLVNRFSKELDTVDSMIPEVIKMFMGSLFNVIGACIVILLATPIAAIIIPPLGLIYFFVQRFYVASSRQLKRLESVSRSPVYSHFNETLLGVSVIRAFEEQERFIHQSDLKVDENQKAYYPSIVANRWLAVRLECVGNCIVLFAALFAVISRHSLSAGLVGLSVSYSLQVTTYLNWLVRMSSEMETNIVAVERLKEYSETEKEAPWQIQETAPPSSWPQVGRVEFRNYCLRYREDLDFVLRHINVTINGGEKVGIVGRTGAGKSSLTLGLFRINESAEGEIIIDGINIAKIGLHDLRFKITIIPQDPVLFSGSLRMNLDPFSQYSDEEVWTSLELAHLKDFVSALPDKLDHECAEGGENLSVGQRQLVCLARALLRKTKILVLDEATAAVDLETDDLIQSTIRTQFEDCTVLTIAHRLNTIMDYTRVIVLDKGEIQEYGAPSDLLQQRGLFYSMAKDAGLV

Consider `O=c1cc(-c2ccc(OCCOCCOCCn3cc(CN(Cc4ccccc4)Cc4cn(CCOCCOCCOc5ccc(-c6cc(=O)c7ccccc7o6)cc5)nn4)nn3)cc2)oc2ccccc12`, for which, in data set [1], the viability at 120 h, 2 µM turned out to be 49%. Further, the Survival in data set [2] is 29%.

With `COc1cccc(COc2c(-c3ccc(OCCCCc4cn(CCOCCOCCOc5ccc(-c6oc7ccccc7c(=O)c6OCc6ccccc6)cc5)nn4)cc3)oc3ccccc3c2=O)c1`, the viability at 120 h, 2 µM in data set [1] stood at 53%. Further, the Survival in data set [2] is on record as 33%.

Take `O=C1c2ccccc2C(=O)N1CCc1cn(CCOCCOCCOc2ccc(-c3oc4ccccc4c(=O)c3OCc3ccccc3)cc2)nn1`: the viability at 120 h, 2 µM in data set [1] was 16%. Also, in data set [2], the Survival is recorded as 34%.

Regarding `O=c1cc(-c2ccc(OCCCc3cn(CCOCCOc4ccc(-c5cc(=O)c6cc(F)ccc6o5)cc4)nn3)cc2)oc2ccccc12`, the viability at 120 h, 2 µM in data set [1] worked out at 43%. Besides, in data set [2], the Survival is 39%.

Consider `O=C1c2ccccc2C(=O)N1CCc1cn(CCOCCOCCOc2ccc(-c3cc(=O)c4ccccc4o3)cc2)nn1`, for which the viability at 120 h, 2 µM in data set [1] is 4%. Further, the Survival in data set [2] is given as 28%.

Turning to `O=C1c2ccccc2C(=O)N1CCc1cn(CCOCCOc2ccc(-c3cc(=O)c4ccccc4o3)cc2)nn1`, the viability at 120 h, 2 µM in data set [1] turned out to be 18%. For the same compound, in data set [2], the Survival worked out at 37%.

As to `O=c1cc(-c2ccc(OCCCc3cn(CCOCCOc4cccc(-c5oc6ccccc6c(=O)c5OCc5ccccc5)c4)nn3)cc2)oc2cc(F)ccc12`, the Survival in data set [3] amounted to 55%; in data set [2] it was 45%. The viability at 120 h, 2 µM in data set [1] worked out at 99%.

`Cc1ccc2oc(-c3ccc(OCCCCc4cn(CCOCCOCCOc5ccc(-c6cc(=O)c7ccccc7o6)cc5)nn4)cc3)cc(=O)c2c1`: the viability at 120 h, 2 µM in data set [1] came out at 68%. Besides, the Survival in data set [2] was 39%.

For `COc1cccc(COc2c(-c3ccc(OCCCCc4cn(CCOCCOc5ccc(-c6cc(=O)c7ccccc7o6)cc5)nn4)cc3)oc3ccccc3c2=O)c1`, in data set [1], the viability at 120 h, 2 µM worked out at 63%. In addition, in data set [2], the Survival stood at 40%.

Regarding `O=C1c2ccccc2C(=O)N1CCc1cn(CCOCCOCCOc2ccc3c(=O)cc(-c4ccccc4)oc3c2)nn1`, the viability at 120 h, 2 µM in data set [1] was determined as 23%. The Survival in data set [2] came to 41%.

For the compound `COc1cccc(COc2c(-c3ccc(OCCCCc4cn(CCOCCOCCOc5ccc(-c6cc(=O)c7cc(C)ccc7o6)cc5)nn4)cc3)oc3ccccc3c2=O)c1`, the viability at 120 h, 2 µM in data set [1] was determined as 50%. Moreover, in data set [2], the Survival was 46%.

As for `O=C1c2ccccc2C(=O)N1CCc1cn(CCOc2cccc3c(=O)cc(-c4ccccc4)oc23)nn1`, the viability at 120 h, 2 µM in data set [1] was 11%. Further, in data set [2], the Survival is given as 37%.

Consider `O=c1cc(-c2ccc(OCCCc3cn(CCOCCOc4ccc5c(=O)cc(-c6ccccc6)oc5c4)nn3)cc2)oc2ccccc12`, for which the viability at 120 h, 2 µM in data set [1] was 39%. For the same compound, the Survival in data set [2] was determined as 39%.

As for `COc1cccc(COc2c(-c3ccc(OCCCCc4cn(CCOCCOc5ccc(-c6oc7ccccc7c(=O)c6OCc6ccccc6)cc5)nn4)cc3)oc3ccccc3c2=O)c1`, in data set [2], the Survival amounted to 68%.

As for `O=c1c(OCc2ccccc2)c(-c2ccc(OCCOCCn3cc(CN(Cc4ccccc4)Cc4cn(CCOCCOc5ccc(-c6oc7ccccc7c(=O)c6OCc6ccccc6)cc5)nn4)nn3)cc2)oc2ccccc12`, the Survival in data set [2] is 62%.

On to `CN(CCN(C)Cc1cn(CCOCCOCCOc2ccc(-c3cc(=O)c4ccccc4o3)cc2)nn1)Cc1cn(CCOCCOCCOc2ccc(-c3cc(=O)c4ccccc4o3)cc2)nn1`, for which the Survival in data set [2] turned out to be 71%.

Regarding `Cc1ccc(C(=O)/C=C/c2ccc(OCCCCc3cn(CCOCCOc4ccc5c(=O)cc(-c6ccccc6)oc5c4)nn3)cc2)c(O)c1`, in data set [2], the Survival was 62%.

For `CN(CCN(C)Cc1cn(CCOCCOCCOc2ccc(-c3cc(=O)c4cc(F)ccc4o3)cc2)nn1)Cc1cn(CCOCCOCCOc2ccc(-c3cc(=O)c4cc(F)ccc4o3)cc2)nn1`, the Survival in data set [2] was 79%.

In the case of `O=c1cc(-c2ccccc2)oc2cc(OCCOCCOCCn3cc(-c4ccc(-c5cn(CCOCCOCCOc6ccc7c(=O)cc(-c8ccccc8)oc7c6)nn5)cc4)nn3)ccc12`, in data set [2], the Survival is 88%.

Regarding `O=c1cc(-c2ccc(OCCOCCn3cc(CNc4ccccc4)nn3)cc2)oc2ccc(F)cc12`, the Survival in data set [2] was 81%.

Take `COc1cccc(COc2c(-c3ccc(OCCCCc4cn(CCOCCOCCOc5ccc(-c6cc(=O)c7ccccc7o6)cc5)nn4)cc3)oc3ccccc3c2=O)c1`: the Survival in data set [2] is 58%.

For `O=c1c(OCc2ccccc2)c(-c2ccc(OCCOCCn3cc(CNc4ccccc4)nn3)cc2)oc2ccccc12`, the Survival in data set [2] stood at 91%.

Regarding `O=c1cc(-c2ccc(OCCCc3cn(CCOCCOCCOc4ccc(-c5cc(=O)c6cc(F)ccc6o5)cc4)nn3)cc2)oc2ccccc12`, the viability at 120 h, 2 µM in data set [1] is 44%. Besides, in data set [2], the Survival is given as 46%.

As to `C#CCCCOc1ccc(-c2cc(=O)c3ccccc3o2)cc1`, in data set [2], the Survival stood at 74%.

For `Cc1ccc2oc(-c3ccc(OCCOCCOCCN=[N+]=[N-])cc3)cc(=O)c2c1`, in data set [2], the Survival is given as 84%.

For the compound `COCOc1cc(OCc2ccccc2)c2c(=O)cc(-c3ccc(OCCCc4cn(CCOCCOc5ccc(-c6cc(=O)c7cc(F)ccc7o6)cc5)nn4)cc3)oc2c1`, the Survival in data set [2] stood at 63%.

As to `Cc1ccc2oc(-c3ccc(OCCOCCOCCn4cc(CCCCOc5ccc6c(=O)cc(-c7ccccc7)oc6c5)nn4)cc3)cc(=O)c2c1`, in data set [2], the Survival was 51%.

`C#CCCCCOc1ccc(/C=C/C(=O)c2ccc(F)cc2O)cc1`: the Survival in data set [2] is 99%.

As to `O=Cc1ccc(OCCCCc2cn(CCOCCOCCOc3ccc(-c4oc5ccccc5c(=O)c4OCc4ccccc4)cc3)nn2)cc1`, the Survival in data set [2] came to 75%.

For `O=c1cc(-c2ccc(OCCOCCn3cc(-c4ccc(-c5cn(CCOCCOc6ccc(-c7cc(=O)c8ccccc8o7)cc6)nn5)cc4)nn3)cc2)oc2ccccc12`, the Survival in data set [2] came out at 81%.

`COc1cccc(COc2c(-c3ccc(OCCOCCn4cc(CCN5C(=O)c6ccccc6C5=O)nn4)cc3)oc3ccccc3c2=O)c1`: the Survival in data set [2] amounted to 75%.

Regarding `O=C1c2ccccc2C(=O)N1CCc1cn(CCOCCOCCOc2ccc(-c3cc(=O)c4cc(F)ccc4o3)cc2)nn1`, the viability at 120 h, 2 µM in data set [1] worked out at 10%. Further, the Survival in data set [2] turned out to be 28%.

As for `O=c1cc(-c2ccccc2)oc2cc(OCCOCCOCCn3cc(CCCOc4ccc(-c5cc(=O)c6cc(F)ccc6o5)cc4)nn3)ccc12`, the viability at 120 h, 2 µM in data set [1] amounted to 105%. Besides, the Survival in data set [2] came out at 40%.

Regarding `C#CCCN1C(=O)c2ccccc2C1=O`, the Survival in data set [2] is 83%.

On to `O=C1c2ccccc2C(=O)N1CCc1cn(CCOCCOc2ccc(-c3cc(=O)c4cc(F)ccc4o3)cc2)nn1`, for which, in data set [1], the viability at 120 h, 2 µM was 14%. Besides, in data set [2], the Survival was determined as 39%.

With `Cc1ccc(O)c(C(=O)/C=C/c2ccc(OCCCCc3cn(CCOCCOCCOc4ccc5c(=O)cc(-c6ccccc6)oc5c4)nn3)cc2)c1`, the Survival in data set [2] is 84%.

With `C#CCN(CCOc1ccc2c(=O)cc(-c3ccccc3)oc2c1)Cc1ccccc1`, the Survival in data set [2] was 86%.

Take `Cc1ccc2oc(-c3ccc(OCCCCc4cn(CCOCCOc5cccc(-c6oc7ccccc7c(=O)c6OCc6ccccc6)c5)nn4)cc3)cc(=O)c2c1`: the Survival in data set [2] amounted to 55%.

With `O=C(/C=C/c1ccc(OCCCCc2cn(CCOCCOc3ccc(-c4cc(=O)c5cc(F)ccc5o4)cc3)nn2)cc1)c1ccccc1O`, the Survival in data set [2] came out at 72%.

Regarding `O=Cc1ccc(OCCCCc2cn(CCOCCOc3ccc(-c4cc(=O)c5cc(F)ccc5o4)cc3)nn2)cc1`, the Survival in data set [2] is recorded as 78%.

Regarding `COCOc1cc(OCc2ccccc2)c2c(=O)cc(-c3ccc(OCCCc4cn(CCOc5cccc6c(=O)cc(-c7ccccc7)oc56)nn4)cc3)oc2c1`, the Survival in data set [2] worked out at 81%.

With `O=Cc1ccc(OCCCCc2cn(CCOCCOc3cccc(-c4oc5ccccc5c(=O)c4OCc4ccccc4)c3)nn2)cc1`, the Survival in data set [2] was determined as 82%.

Turning to `O=c1cc(-c2ccccc2)oc2cc(OCCOCCn3cc(CN(Cc4cn(CCOCCOc5ccc6oc(-c7ccccc7)cc(=O)c6c5)nn4)Cc4cn(CCOCCOc5ccc6oc(-c7ccccc7)cc(=O)c6c5)nn4)nn3)ccc12`, the Survival in data set [2] is reported as 83%.

Take `Cc1ccc2oc(-c3ccc(OCCOCCOCCn4cc(CCCOc5ccc6c(=O)cc(-c7ccccc7)oc6c5)nn4)cc3)cc(=O)c2c1`: the Survival in data set [2] turned out to be 55%.

In the case of `[N-]=[N+]=NCCOCCOCCOc1ccc2c(=O)cc(-c3ccccc3)oc2c1`, in data set [2], the Survival stood at 90%.

With `O=c1cc(-c2ccccc2)oc2cc(OCCn3cc(CN(Cc4ccccc4)Cc4cn(CCOc5ccc6occ(-c7ccccc7)c(=O)c6c5)nn4)nn3)ccc12`, the Survival in data set [2] turned out to be 96%.

`COc1cccc(COc2c(-c3ccc(OCCOCCn4cc(CCCOc5ccc(-c6cc(=O)c7cc(F)ccc7o6)cc5)nn4)cc3)oc3ccccc3c2=O)c1`: the Survival in data set [2] is listed as 86%.

Regarding `C#CCNc1ccccc1`, the Survival in data set [2] was 87%.

Take `O=c1cc(-c2ccc(OCCOCCn3cc(-c4ccc(-c5cn(CCOCCOc6ccc(-c7cc(=O)c8cc(F)ccc8o7)cc6)nn5)cc4)nn3)cc2)oc2ccc(F)cc12`: in data set [2], the Survival turned out to be 77%.

Regarding `O=C(/C=C/c1ccc(OCCCCc2cn(CCOCCOCCOc3ccc(-c4cc(=O)c5ccccc5o4)cc3)nn2)cc1)c1ccc(F)cc1O`, the Survival in data set [2] was 55%.

Turning to `COc1cccc(COc2c(-c3ccc(OCCOCCn4cc(CCCCOc5ccc(/C=C/C(=O)c6ccc(F)cc6O)cc5)nn4)cc3)oc3ccccc3c2=O)c1`, the Survival in data set [2] turned out to be 75%.

In the case of `COCOc1cc(OCc2ccccc2)c2c(=O)cc(-c3ccc(OCCCc4cn(CCOCCOCCOc5ccc(-c6cc(=O)c7ccccc7o6)cc5)nn4)cc3)oc2c1`, in data set [2], the Survival is on record as 66%.

Turning to `[N-]=[N+]=NCCOCCOCCOc1ccc(-c2cc(=O)c3ccccc3o2)cc1`, the Survival in data set [2] was 85%.
